For orientation: inhibition means the drop in the measured response relative to a control, in per cent. One may read the IC50 as the concentration that gives 50% inhibition. Low readings indicate inhibition by little substance, high ones a need for much substance.

Active and inactive are the calls of the source. The calls are words filed in the database; no cut-off is given here.

The nature of series [1]: (§1) Antiinvasive activity against human HuH7 cells at 100 uM after 24 hrs by matrigel assay relative to control. The format is functional, Huh-7. The procedure, abridged:
(§2)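 Boyden chambers with 8 µm-pore filters coated with Matrigel. 2.5 × 10⁵ HuH7 cells were seeded in the upper well with 100 µM compound. HGF (20 ng/mL) in the lower chamber served as chemoattractant. After 24 h, non-invaded cells were wiped off, and filters were methanol-fixed and haematoxylin-stained. Cells on the lower surface were counted in 10 fields, expressed as % of control; mean ± SD of three independent experiments.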

Series [2] concerns Huh-7. The series is described as follows: Cytotoxicity against human HuH7 cells at 400 uM after 144 hrs by MTT assay in presence of IBMX. The class given is functional, cell-based. The procedure, abridged: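 HuH7 cells pretreated with IBMX (1 mM) before bisphosphonate was added. Cells were seeded at 5x10⁴ cells/well and held 24 h in complete medium, then exposed 144 h to compound in 2% FCS medium. Read-out by MTT (2 mg/mL, 4 h, 37 °C), DMSO solubilisation, OD 570 nm. Mean ± SD of three independent experiments.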
Background: Tetrazolium assays rely on reduction of a dye to a coloured formazan, in cell work by metabolically active cells.

For series [3], the system named is Huh-7. As to the kind of experiment: (§3) Cytotoxicity against human HuH7 cells after 144 hrs by MTT assay. The format is functional, cell-based. The procedure, abridged:
(§4)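 MTT assay. HuH7 cells were seeded at 5x10⁴/well and grown 24 h in complete medium, then switched to 2% FCS medium containing compound (10⁻⁶–10⁻³ M) for 144 h. Cells were washed with PBS, given MTT (2 mg/mL) for 4 h at 37 °C, and formazan was dissolved in DMSO. OD was read at 570 nm. Mean ± SD of three independent experiments.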

Series [4] can be described thus: as §3. The class given is functional, cell-based. The following applies: Huh-7, 144 h. The procedure, abridged:
as §4

The subject of series [5] is Huh-7. The series is described as follows: Induction of apoptosis in human HuH7 cells after 144 hrs by Annexin V/propidium iodide staining-based FACS analysis. The class given is functional, cell-based. The procedure, abridged:
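HuH7 cells were exposed to compound for 144 h, then treated and untreated cells were stained with Annexin V and PI. Flow cytometry scored early apoptosis as Ann V⁺/PI⁻ and late apoptosis as Ann V⁺/PI⁺.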
(In general: A flow cytometer gives signals particle by particle.)

A short description of series [6]: Cell cycle arrest in human HuH7 cells assessed as accumulation at G1 phase after 144 hrs by […]propidium iodide staining-based FACS analysis. The following applies: Huh-7. The format is functional.
Series [7] can be described thus: Antimigratory activity against human HuH7 cells at 100 uM after 24 hrs relative to control. The format is functional. The following applies: Huh-7, 24 h. The procedure, abridged:
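Migration chambers with the insert undersides coated overnight at 4 °C with fibronectin (100 µg/mL). 2.5 × 10⁵ HuH7 cells were placed in the upper chamber with 100 µM compound, with HGF (20 ng/mL) in the lower chamber. After 24 h, non-migrated cells were scraped off, and cells on the lower face were fixed, stained and counted. Results are % of control set at 100%; triplicate.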

The test system of series [8] is Huh-7. As to the kind of experiment: Cytotoxicity against human HuH7 cells at 1 mM after 144 hrs by MTT assay in presence of IBMX. The format is functional, cell-based. The procedure, abridged: (§5)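 MTT viability assay with the cells pretreated with IBMX (1 mM) before compound addition; the pretreatment time is given as 30 min in Methods and 1 h in the legend. Then 144 h exposure in 2% FCS medium, MTT (2 mg/mL) for 4 h at 37 °C, DMSO solubilisation and OD read at 570 nm. Mean ± SD of three independent experiments.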

A short description of series [9]: Cytotoxicity against human HuH7 cells at 250 uM after 144 hrs by MTT assay. The format is functional. The conditions noted are these: Huh-7, 144 h. The procedure, abridged:
as §4

A short description of series [10]: Cytotoxicity against human HuH7 cells at 10 uM to 1 mM after 144 hrs by MTT assay. The format is functional, Huh-7. The procedure, abridged:
as §4

The nature of series [11]: Cytotoxicity against human HuH7 cells at 1 mM after 144 hrs by MTT assay. The class given is cell-based. The following applies: huh-7, 144 h, 1000 µM. The procedure, abridged: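 HuH7 cells plated at 5x10⁴ cells/well in complete medium for 24 h, then switched to 2% FCS medium with bisphosphonate (10^-6 to 10^-3 M range) for 144 h. PBS wash, then MTT (2 mg/mL) 4 h at 37 °C, formazan dissolved in DMSO, OD read at 570 nm. Mean ± SD of three independent experiments.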

Series [12] has as its system Serum. The series is described as follows: Stability in human serum assessed as [31P] NMR chemical shift after 1 day by [31P]NMR spectroscopy. The class given is ADME, cell-free. The following applies: 24 h.
In series [13] the test system is Huh-7. Described as §1. The class given is functional. The procedure, abridged: as §2
Series [14] is described as follows: Stability of the compound in D2O assessed as [31P] NMR chemical shift after 1 day by [31P]NMR spectroscopy. The class given is physicochemical. The following applies: 24 h.
For series [15], the system named is Huh-7. The series is described as follows: Cytotoxicity against human HuH7 cells at 125 uM after 144 hrs by MTT assay in presence of IBMX. The class given is functional, cell-based. The procedure, abridged:
as §5

A short description of series [16]: Drug metabolism in human HuH7 cell extract assessed as phosphorylated metabolite formation by measuring [31P] NMR chemical shift at 0.5 mM after 5 days by [31P]NMR spectroscopy. The class given is ADME, cell-based. The following applies: huh-7, 120 h, 500 µM.
The nature of series [17]: Stability of the compound in D2O assessed as [31P] NMR chemical shift after 5 days by [31P]NMR spectroscopy. The class given is physicochemical. The following applies: 120 h.
Series [18] deals with Serum. The series is described as follows: Stability in human serum assessed as [31P] NMR chemical shift after 3 days by [31P]NMR spectroscopy. The class given is ADME, cell-free. The following applies: 72 h.
Series [19] can be described thus: Stability of the compound in cell culture medium assessed as [31P] NMR chemical shift after 3 days by [31P]NMR spectroscopy. The format is physicochemical. The following applies: 72 h.
A short description of series [20]: Stability in human HuH7 cell extract assessed as compound remaining by measuring [31P] NMR chemical shift at 0.5 mM after 5 days by [31P]NMR spectroscopy. The class given is ADME, cell-based. The conditions noted are these: huh-7, 120 h, 500 µM.
Series [21] deals with Serum. The series is described as follows: Stability in human serum assessed as [31P] NMR chemical shift after 5 days by [31P]NMR spectroscopy. The following applies: 120 h. The class given is ADME, cell-free.
Series [22] can be described thus: Stability of the compound in cell culture medium assessed as [31P] NMR chemical shift after 5 days by [31P]NMR spectroscopy. The following applies: 120 h. The format is physicochemical.
Series [23] in a line: Stability of the compound in D2O assessed as [31P] NMR chemical shift after 3 days by [31P]NMR spectroscopy. The class given is physicochemical. The conditions noted are these: 72 h.
Series [24] can be described thus: Stability of the compound in cell culture medium assessed as [31P] NMR chemical shift after 1 day by [31P]NMR spectroscopy. The class given is physicochemical. The conditions noted are these: 24 h.

As for `O=P(O)(O)C(O)(c1ccc(Br)cc1)P(=O)(O)O`, the Activity in [1] is 40%; in series [6], 58%. The result in series [2] and in series [5] was Active. Further, in [3], the inhibition entry is “Dose-dependent effect”. Moreover, the IC50 in [4] came to 440 µM. In series [7], the inhibition at 100 µM is 95%.
For the compound `O=P(O)(Oc1ccccc1)C(O)(c1ccccc1)P(=O)(O)Oc1ccccc1` (stereo not given), the result in series [8] was inactive. In addition, in series [3], the inhibition entry was “Dose-dependent effect”. In series [4], this compound displayed an IC50 of 555 µM.
In the case of `O=P(O)(O)C(O)(c1ccc(Br)cc1)P(=O)(O)Oc1ccccc1` (stereo not given), in [3], the inhibition entry was “Dose-dependent effect”. This compound returned an IC50 in series [4] of 100 µM. Further, in series [9], the inhibition at 250 µM was 80%.
On to `O.O=P(O)(O)C(O)(Cn1ccnc1)P(=O)(O)O` [ZOLEDRONIC ACID], for which the Activity in [1] is given as 54%. In [4], this compound displayed an IC50 of 60 µM. This compound also registered an inhibition at 100 µM in series [7] of 72%. The compound also displayed an inhibition at 250 µM in series [9] of 80%.
`COP(=O)(O)C(O)(c1ccc(Br)cc1)P(=O)(O)OC` (stereo not given): in [10], the “inhibition (INH)” value came out at 15%.
For the compound `O=P(O)(O)C(O)(c1ccccc1)P(=O)(O)O`, the outcome in series [8] was Active. Moreover, the “inhibition (INH)” value in series [10] is 15%.
On to `CC(C)Cn1c(=O)n(C)c(=O)c2[nH]cnc21` [ISOBUTYLMETHYLXANTHINE], for which, in series [11], the Activity result is listed as “Non-toxic”.
In the case of `O=P(O)(Oc1ccccc1)C(O)(c1ccc(Br)cc1)P(=O)(O)Oc1ccccc1` (stereo not given), the Stability is 12.85 ppm in [12]; 12.8 ppm in series [14]; 12.8 ppm in series [17]; 12.65 ppm in series [18]; 12.83 ppm in series [19]; 12.09 ppm in series [20]. Besides, the Stability turned out to be 12.8 ppm in series [21], 12.83 ppm in series [22], 12.78 ppm in [23] and 12.85 ppm in [24]. Further, the outcome in series [13] and in series [15] was inactive. In addition, the inhibition result in [3] was “Dose-dependent effect”. The IC50 in series [4] was 125 µM. The Drug metabolism entry in [16] is “metabolite_detected”. For the same compound, the result in [5] was Active. For the same compound, in series [6], the Activity was determined as 58%. The same compound showed an inhibition at 100 µM in [7] of 68%. Also, the inhibition at 250 µM in series [9] stood at 80%.

Source of the values: ChEMBL document CHEMBL3232952, “Bisphosphonate prodrugs: synthesis and biological evaluation in HuH7 hepatocarcinoma cells” (Eur J Med Chem, 2014).
